Reference: ChEMBL document CHEMBL3877290, “Targeting the entry region of Hsp90's ATP binding pocket with a novel 6,7-dihydrothieno[3,2-c]pyridin-5(4H)-yl amide” (Eur J Med Chem, 2016)
Active and inactive are the calls of the source. No cut-off for these calls is given here.

Experiments:
[1] = Antiproliferative activity against gefitinib-resistant human NCI-H1975 cells after 1 to 3 days by MTS assay; assay type: functional
How it was run: (§1)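 Cells seeded at 3 × 10^3 (Skbr3) or 2 × 10^3 (H1975) per well and left to attach overnight, then exposed to varying compound concentrations or 1% DMSO vehicle at 37 °C for 1, 2 and 3 days. Viability read by MTS colorimetric assay at 490 nm and expressed as percent of DMSO-only absorbance. Skbr3 in RPMI 1640 with 25 mM HEPES; H1975 in RPMI 1640 with L-glutamine; both with 10% FBS and penicillin/streptomycin.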

[2] = target: Heat shock protein HSP 90-alpha (Homo sapiens, UniProt P07900); assay: Inhibition of fluorescein isothiocyanate labeled geldanamycin binding to N-terminal domain of full length human recombinant Hsp90alpha expressed in Escherichia coli BL21 (DE3) after 14 hrs by fluorescence polarization assay
[3] = test system: NCI-H1975; assay: cells; settings: Homo sapiens, NCI-H1975, 24 h, read-out: Activity
[4] = Antiproliferative activity against Her2-overexpressing human SKBR3 cells after 1 to 3 days by MTS assay; assay type: functional; settings: SK-BR-3; how it was run: as §1
[5] = test system: NCI-H1975; assay: Induction of apoptosis in gefitinib-resistant human NCI-H1975 cells assessed as cleavage of caspase 3 at 0.5 uM after 24 hrs by Western blot analysis; assay type: functional, cell-based
How it was run: (§2)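 H1975 cells seeded 1 × 10^6 per 100 mm dish, attached overnight, exposed 24 h to 0.05, 0.1, 0.5, 1 and 2 µM compound, with 1% DMSO and 1 µM geldanamycin as controls. Lysed in Tris-HCl pH 7.6/NaCl/NP-40/deoxycholate/SDS buffer; 30 µg per lane SDS-PAGE, PVDF, 5% milk block, specific antibodies (PARP, caspase 3, cleaved caspase 3/8, β-actin), HRP secondary, ECL detection.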

[6] = target: T1, Heat shock protein HSP90 (Homo sapiens) (UniProt P07900+P08238); settings: NCI-H1975, 0.05 to 2 uM
[7] = test system: NCI-H1975; assay: Induction of apoptosis in gefitinib-resistant human NCI-H1975 cells assessed as cleavage of caspase 8 at 0.5 uM after 24 hrs by Western blot analysis; assay type: functional, cell-based; how it was run: as §2
[8] = target: CYP3A (Homo sapiens, UniProt P08684+P20815+P24462+Q9HB55); assay: Inhibition of CYP3A in human liver microsomes assessed as midazolam 1'-hydroxylation by LC/MS/MS analysis; assay type: ADME; settings: probe midazolam (1'-hydroxylation)
How it was run: (§3)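 Pooled human liver microsomes incubated without and with compound at 0–50 µM final (acetonitrile below 0.5%); probe activities in cocktail incubation: phenacetin O-deethylation (CYP1A2), tolbutamide 4-hydroxylation (2C9), omeprazole hydroxylation (2C19), dextromethorphan O-demethylation (2D6), midazolam 1'-hydroxylation (3A). Metabolites quantified by tandem mass spectrometry; duplicates; IC50 derived.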

[9] = target: T1, Heat shock protein HSP90 (Homo sapiens); settings: NCI-H1975, 0.05 to 2 uM; remark: listed apart in the source
[10] = target: T1, Heat shock protein HSP90 (Homo sapiens); settings: NCI-H1975, 0.05 to 2 uM; remark: listed apart in the source
[11] = test system: NCI-H1975; assay: Induction of apoptosis in gefitinib-resistant human NCI-H1975 cells assessed as cleavage of PARP at 0.5 uM after 24 hrs by Western blot analysis; assay type: functional, cell-based; how it was run: as §2
[12] = test system: NCI-H1975; assay: Induction of apoptosis in gefitinib-resistant human NCI-H1975 cells assessed as necrotic cells at 0.5 uM after 24 hrs by Annexin V-FITC/propidium iodide staining based flow cytometry (reference value: 2.68%); assay type: functional
[13] = test system: NCI-H1975; assay: Induction of apoptosis in gefitinib-resistant human NCI-H1975 cells assessed as viable cells at 0.5 uM after 24 hrs by Annexin V-FITC/propidium iodide staining based flow cytometry (reference value: 92.68%); assay type: functional; settings: NCI-H1975, 24 h, read-out: Activity
[14] = target: T2, Cytochrome P450 1A2 (Homo sapiens, UniProt P05177); assay: Inhibition of CYP1A2 in human liver microsomes assessed as phenacetin O-deethylation by LC/MS/MS analysis; assay type: ADME; how it was run: as §3
T2 sequence (P05177 whole entry): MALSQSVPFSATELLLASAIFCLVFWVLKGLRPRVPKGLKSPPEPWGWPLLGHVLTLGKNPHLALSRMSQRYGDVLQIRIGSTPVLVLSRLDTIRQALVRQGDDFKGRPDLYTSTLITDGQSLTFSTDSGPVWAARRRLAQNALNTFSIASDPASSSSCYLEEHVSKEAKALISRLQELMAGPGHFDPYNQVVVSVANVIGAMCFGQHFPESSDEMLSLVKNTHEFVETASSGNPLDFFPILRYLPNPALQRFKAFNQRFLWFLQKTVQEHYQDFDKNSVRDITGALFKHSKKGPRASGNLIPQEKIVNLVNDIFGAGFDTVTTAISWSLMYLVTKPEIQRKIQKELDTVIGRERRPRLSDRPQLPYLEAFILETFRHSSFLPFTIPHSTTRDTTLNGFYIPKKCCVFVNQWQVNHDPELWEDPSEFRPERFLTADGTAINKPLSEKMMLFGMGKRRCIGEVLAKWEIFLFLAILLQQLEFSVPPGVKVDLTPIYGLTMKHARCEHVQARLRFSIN

[15] = test system: Mus musculus; assay: Toxicity in NOD-scid IL2Rgamma-null mouse xenografted with human NCI-H1975 cells assessed as mortality at 10 mg/kg, ip administered daily followed by weekend rest for 2 weeks measured twice per week during compound dosing; assay type: organism-based; settings: in vivo, 336 h
How it was run: (§4)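 NSG mice (8 per group, randomised) received 2.0 × 10^6 H1975 cells s.c. in the left flank on day zero. Dosing began once tumours reached 500 mm3: i.p. at 10 mg/kg or DMSO vehicle, daily with weekend rest, for 2 weeks. Body weight tracked and deaths recorded during treatment. Housing in individually ventilated cages at 25±2 °C with a 12 h light-dark cycle.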

[16] = target: Cytochrome P450 2C9 (Homo sapiens, UniProt P11712); assay: Inhibition of CYP2C9 in human liver microsomes assessed as tolbutamide 4-methylhydroxylation by LC/MS/MS analysis; assay type: ADME; how it was run: as §3
Cytochrome P450 2C9, sequence (P11712 whole entry): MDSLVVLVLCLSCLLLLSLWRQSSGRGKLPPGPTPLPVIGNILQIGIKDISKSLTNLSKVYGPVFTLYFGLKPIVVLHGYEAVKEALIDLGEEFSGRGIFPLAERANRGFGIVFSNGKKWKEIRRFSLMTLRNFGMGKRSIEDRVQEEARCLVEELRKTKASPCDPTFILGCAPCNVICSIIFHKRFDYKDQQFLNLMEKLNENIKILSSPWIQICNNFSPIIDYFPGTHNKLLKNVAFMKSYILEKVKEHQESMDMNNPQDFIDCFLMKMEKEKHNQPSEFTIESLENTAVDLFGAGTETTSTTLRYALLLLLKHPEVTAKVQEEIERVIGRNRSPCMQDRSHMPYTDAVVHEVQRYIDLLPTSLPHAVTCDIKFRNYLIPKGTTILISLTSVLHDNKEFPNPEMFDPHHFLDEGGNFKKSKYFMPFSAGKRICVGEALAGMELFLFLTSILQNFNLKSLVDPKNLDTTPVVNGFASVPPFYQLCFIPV

[17] = test system: NCI-H1975; assay: Induction of apoptosis in gefitinib-resistant human NCI-H1975 cells assessed as early apoptotic cells at 0.5 uM after 24 hrs by Annexin V-FITC/propidium iodide staining based flow cytometry (reference value: 1.85%); assay type: functional
[18] = target: Cytochrome P450 2D6 (Homo sapiens, UniProt P10635); assay: Inhibition of CYP2D6 in human liver microsomes assessed as dextromethorphan O-demethylation by LC/MS/MS analysis; assay type: ADME; how it was run: as §3
Cytochrome P450 2D6, sequence (P10635 whole entry): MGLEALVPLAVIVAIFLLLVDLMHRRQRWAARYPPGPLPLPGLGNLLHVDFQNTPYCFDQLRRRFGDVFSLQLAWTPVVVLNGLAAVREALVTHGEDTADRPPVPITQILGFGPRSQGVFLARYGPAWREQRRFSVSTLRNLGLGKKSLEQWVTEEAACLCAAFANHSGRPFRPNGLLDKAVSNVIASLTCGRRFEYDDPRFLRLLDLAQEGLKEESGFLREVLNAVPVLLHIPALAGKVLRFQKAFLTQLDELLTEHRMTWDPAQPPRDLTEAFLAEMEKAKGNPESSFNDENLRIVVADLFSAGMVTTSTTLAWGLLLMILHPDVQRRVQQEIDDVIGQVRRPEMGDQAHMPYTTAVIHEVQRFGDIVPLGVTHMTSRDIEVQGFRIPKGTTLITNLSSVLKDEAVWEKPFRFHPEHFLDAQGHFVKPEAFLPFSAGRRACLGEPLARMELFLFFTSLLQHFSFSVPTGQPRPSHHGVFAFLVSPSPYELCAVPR

[19] = test system: NCI-H1975; assay: Induction of apoptosis in gefitinib-resistant human NCI-H1975 cells assessed as late apoptotic cells at 0.5 uM after 24 hrs by Annexin V-FITC/propidium iodide staining based flow cytometry (reference value: 2.79%); assay type: functional
[20] = test system: NCI-H1975; assay: Antitumor activity against human NCI-H1975 cells xenografted in NOD-scid IL2Rgamma-null mouse assessed as tumor growth inhibition at 10 mg/kg, ip administered daily followed by weekend rest for 2 weeks measured twice per week during compound dosing; assay type: functional, organism-based
[21] = Effect on beta-actin level in gefitinib-resistant human NCI-H1975 cells at 0.05 to 2 uM after 24 hrs by Western blot analysis; assay type: ADME, cell-based; settings: nci-h1975, 24 h; how it was run: as §2
[22] = target: T1, Heat shock protein HSP90 (Homo sapiens); settings: NCI-H1975, 0.05 to 2 uM; remark: listed apart in the source
[23] = target: T1, Heat shock protein HSP90 (Homo sapiens); settings: NCI-H1975, 0.05 to 2 uM; remark: listed apart in the source
[24] = test system: Mus musculus; assay: Toxicity in NOD-scid IL2Rgamma-null mouse xenografted with human NCI-H1975 cells assessed as body weight loss at 10 mg/kg, ip administered daily followed by weekend rest for 2 weeks measured twice per week during compound dosing; assay type: organism-based; settings: in vivo, 336 h; how it was run: as §4
[25] = test system: Mus musculus; assay: Decrease of Akt level in human NCI-H1975 cells xenografted in NOD-scid IL2Rgamma-null mouse at 10 mg/kg, ip administered daily followed by weekend rest for 2 weeks by immunohistochemical analysis; assay type: functional, organism-based
[26] = target: T1, Heat shock protein HSP90 (Homo sapiens); settings: NCI-H1975, 0.05 to 2 uM; remark: listed apart in the source
[27] = target: Cytochrome P450 2C19 (Homo sapiens, UniProt P33261); assay: Inhibition of CYP2C19 in human liver microsomes assessed as omepraozle hydroxylation by LC/MS/MS analysis; assay type: ADME; how it was run: as §3
Cytochrome P450 2C19, sequence (P33261 whole entry): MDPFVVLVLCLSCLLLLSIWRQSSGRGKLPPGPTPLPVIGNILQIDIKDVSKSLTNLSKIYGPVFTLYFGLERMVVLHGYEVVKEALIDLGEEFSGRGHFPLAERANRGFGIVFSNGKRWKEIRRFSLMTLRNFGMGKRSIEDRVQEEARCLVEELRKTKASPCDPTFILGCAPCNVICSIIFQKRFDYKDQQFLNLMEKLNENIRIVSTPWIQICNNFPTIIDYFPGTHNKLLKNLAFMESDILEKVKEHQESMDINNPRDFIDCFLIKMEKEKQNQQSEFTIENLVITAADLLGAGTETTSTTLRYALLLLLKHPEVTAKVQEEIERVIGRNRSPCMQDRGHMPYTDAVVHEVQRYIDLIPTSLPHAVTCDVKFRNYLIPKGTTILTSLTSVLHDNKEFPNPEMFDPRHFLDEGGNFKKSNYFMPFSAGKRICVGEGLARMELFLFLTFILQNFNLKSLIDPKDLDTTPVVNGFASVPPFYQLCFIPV

Question: With `O=C(Nc1ccccc1)c1cc(Cl)c(O)cc1O` as the compound, how does the GI50 [1] read?
Answer: The GI50 was > 50 µM.

Question: And the IC50 [2]?
Answer: Its IC50 is > 1 µM.

Question: For `COC1=C2C[C@@H](C)C[C@H](OC)[C@H](O)[C@@H](C)/C=C(\C)[C@H](OC(N)=O)[C@@H](OC)/C=C\C=C(/C)C(=O)NC(=CC1=O)C2=O` [GELDANAMYCIN], which viability at 1 µM [3] is on record?
Answer: The viability at 1 µM was 65.7%.

Question: What about the GI50 [4] of the same compound?
Answer: Its GI50 is 0.43 µM.

Question: What about the GI50 [1] of the same compound?
Answer: The GI50 was 0.56 µM.

Question: Which Activity [5] does the source give for `CC(C)c1cc(C(=O)N2CCc3sccc3C2)c(O)cc1O` here?
Answer: Its Activity is “Active”.

Question: What about the inhibition [6] of the same compound?
Answer: Its inhibition is “Active”.

Question: And the Activity [7]?
Answer: Its Activity is “Active”.

Question: And the IC50 [8]?
Answer: The IC50 was > 50 µM.

Question: And the inhibition [9]?
Answer: The inhibition was “Active”.

Question: And the inhibition [10]?
Answer: Its inhibition is “Active”.

Question: And the Activity [11]?
Answer: Its Activity is “Active”.

Question: And the Activity [12]?
Answer: The Activity was 3.67%.

Question: What about the viability at 0.5 µM [13] of the same compound?
Answer: The viability at 0.5 µM was 83.9%.

Question: And the IC50 [14]?
Answer: Its IC50 is > 50 µM.

Question: And the Activity [15]?
Answer: Its Activity is “Non-Toxic”.

Question: And the IC50 [16]?
Answer: Its IC50 is > 50 µM.

Question: What about the Activity [17] of the same compound?
Answer: Its Activity is 8.67%.

Question: What about the IC50 [18] of the same compound?
Answer: The IC50 was > 50 µM.

Question: What about the viability at 1 µM [3] of the same compound?
Answer: Its viability at 1 µM is 76%.

Question: What about the Activity [19] of the same compound?
Answer: Its Activity is 3.77%.

Question: And the TGI [20]?
Answer: Its TGI is “Active”.

Question: And the Activity [21]?
Answer: Its Activity is “Non-Toxic”.

Question: What about the GI50 [4] of the same compound?
Answer: Its GI50 is 0.11 µM.

Question: And the inhibition [22]?
Answer: Its inhibition is “Active”.

Question: What about the inhibition [23] of the same compound?
Answer: The inhibition was “Active”.

Question: And the GI50 [1]?
Answer: Its GI50 is 0.31 µM.

Question: And the Activity [24]?
Answer: The Activity was “Non-Toxic”.

Question: What about the Activity [25] of the same compound?
Answer: Its Activity is “Active”.

Question: And the inhibition [26]?
Answer: Its inhibition is “Active”.

Question: What about the IC50 [27] of the same compound?
Answer: Its IC50 is > 50 µM.

Question: And the IC50 [2]?
Answer: Its IC50 is 0.0503 µM.

Question: For `Oc1cc(O)c(-c2nc3ccccc3o2)cc1Cl`, which GI50 [4] is on record?
Answer: The GI50 was > 50 µM.

Question: And the GI50 [1]?
Answer: Its GI50 is > 50 µM.

Question: And the IC50 [2]?
Answer: The IC50 was > 1 µM.

Question: What does the source list for `O=C(c1cc(Cl)c(O)cc1O)N1CCc2ccsc2C1`?
Answer: GI50 [4]: 5.4 µM; GI50 [1]: 8.7 µM; IC50 [2]: 0.136 µM

Question: For `O=C(c1cc(Cl)c(O)cc1O)N1CCN(c2ccccc2)CC1`, which GI50 [4] is on record?
Answer: The GI50 was 9.3 µM.

Question: What about the GI50 [1] of the same compound?
Answer: Its GI50 is 19.1 µM.

Question: And the IC50 [2]?
Answer: The IC50 was 0.481 µM.

Question: With `O=C(c1cc(Cl)c(O)cc1O)N1CCc2ccccc2C1` as the compound, how does the GI50 [4] read?
Answer: The GI50 was 7.1 µM.

Question: And the GI50 [1]?
Answer: Its GI50 is 19.9 µM.

Question: What about the IC50 [2] of the same compound?
Answer: The IC50 was 0.183 µM.

Question: With `O=C(Nc1ccc(O)cc1)c1cc(Cl)c(O)cc1O` as the compound, how does the GI50 [1] read?
Answer: The GI50 was > 50 µM.

Question: What about the IC50 [2] of the same compound?
Answer: The IC50 was > 1 µM.
